Screens (PubChem)
Cl transport mod: modulates chloride dependent transport by human KCC2; Q9H2X9; KCC2 cells, thallium flux FluoZin-2 fluorescence; B-score of Tl+ flux slope (higher = more flux/activation; lower = inhibition) at 10 µM; hit rate 2.2% among 190,000;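 active = thallium flux slope and its plate-corrected score both differing from the plate sample mean at a set confidence after two filtering rounds, in either direction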;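 also: slope of fluorescence scaled to starting intensity during 10 to 20 s after thallium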
Target sequence (Q9H2X9 whole entry, looked up): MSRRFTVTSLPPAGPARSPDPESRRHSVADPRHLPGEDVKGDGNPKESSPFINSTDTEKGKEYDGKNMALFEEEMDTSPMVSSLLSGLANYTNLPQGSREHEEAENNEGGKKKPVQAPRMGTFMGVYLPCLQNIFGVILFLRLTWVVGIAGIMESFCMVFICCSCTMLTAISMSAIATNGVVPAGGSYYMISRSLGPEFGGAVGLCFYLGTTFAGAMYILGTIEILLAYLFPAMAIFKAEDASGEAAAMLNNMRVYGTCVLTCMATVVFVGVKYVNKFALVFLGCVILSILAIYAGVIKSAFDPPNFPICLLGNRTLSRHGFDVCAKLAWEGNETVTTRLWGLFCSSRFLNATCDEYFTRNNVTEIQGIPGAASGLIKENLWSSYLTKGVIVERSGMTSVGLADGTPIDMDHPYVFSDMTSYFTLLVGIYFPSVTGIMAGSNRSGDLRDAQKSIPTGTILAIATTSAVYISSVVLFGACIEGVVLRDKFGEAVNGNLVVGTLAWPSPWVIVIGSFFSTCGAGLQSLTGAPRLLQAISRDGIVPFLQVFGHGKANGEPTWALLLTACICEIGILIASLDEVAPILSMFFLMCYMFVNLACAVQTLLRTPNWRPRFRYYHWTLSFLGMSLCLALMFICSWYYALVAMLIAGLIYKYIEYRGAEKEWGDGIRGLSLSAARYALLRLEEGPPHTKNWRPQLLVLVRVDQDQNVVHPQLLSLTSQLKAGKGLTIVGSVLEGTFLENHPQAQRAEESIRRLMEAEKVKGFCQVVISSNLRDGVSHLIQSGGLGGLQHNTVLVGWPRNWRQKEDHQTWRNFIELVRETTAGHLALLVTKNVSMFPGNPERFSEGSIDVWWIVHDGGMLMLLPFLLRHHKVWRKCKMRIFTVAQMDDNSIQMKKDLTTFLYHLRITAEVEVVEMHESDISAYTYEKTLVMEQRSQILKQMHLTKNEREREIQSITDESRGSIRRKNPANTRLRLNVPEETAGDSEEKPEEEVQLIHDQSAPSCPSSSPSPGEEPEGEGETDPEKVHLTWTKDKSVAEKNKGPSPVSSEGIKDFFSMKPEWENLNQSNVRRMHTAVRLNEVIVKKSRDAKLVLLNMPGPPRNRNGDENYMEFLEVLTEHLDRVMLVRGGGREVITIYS
CHT PAM: allosteric activators of human choline transporter CHT | Q9GZV3 | CHT-expressing cells, membrane potential dye, choline EC20; hits give high values; LV-AA mutant CHT in HEK293 cells | B-score at 10 µM | hit rate 0.49% among 310,000;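 active = initial fluorescence not abnormally high and integrated response B-score, plate-corrected, over 3 SD above library mean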
Rad51 HR inh: Rad51 (human) homologous recombination inhibition; Q06609; hRad51 DNA strand exchange, fluorescence dequenching; inhibition, % at 10 µM; hit rate 0.085% among 200,000;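 active = inhibition above 40% at the single screening dose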
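material = hRad51 filaments on single-stranded DNA | timing = filaments 15 min 37 °C, then compound 30 min | signal = FRET fluorescence dequenching, excitation 485 nm, emission 520 nm | benchmarks = control wells and blank wells on each plate | evaluation = percent inhibition relative to plate controls and blanks | compound = 10 µM final, single point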
CHT block: inhibitors of human choline transporter CHT; hit rate 0.86% among 310,000; AID 488975; Q9GZV3; CHT-expressing cells, membrane potential dye, choline response; hits give low values; B-score at 10 µM;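 active = B-score over 3 SD under the library average, and starting fluorescence ratio not unusually high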;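 also: choline stimulus applied at its EC90 after an EC20 pre-addition; B-score computed on integrated fluorescence ratio after choline addition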
A number is an active result; . = inactive; / = not tested or not shown. Most compounds without a hit are left out; they make up all but 2.6% or so of the library.

SMILES	Cl transport mod	CHT PAM	Rad51 HR inh	CHT block
S=c1[nH]c(-c2ccccc2)cn1-c1ccccc1	/	.	/	.
CCSc1nc(-c2ccccc2)c(C#N)c(=O)[nH]1	/	.	.	.
COc1ccc(OCCCC(=O)N2CCN(S(=O)(=O)c3cccc(F)c3)CC2)cc1	/	.	/	.
COc1ccc(CCn2c(C(C)C)nc3c(c(=O)c4ccccc4n3C)c2=O)cc1	-4.3	.	.	.
CCOCCCN(C)C1CCN(C(=O)c2oc3ccccc3c2NC(=O)COc2ccc(F)cc2)CC1	/	.	/	-7.2
Cc1nc(NC(=S)NC(=O)c2cncc(Br)c2)ccc1Br	/	.	.	.
COc1cc(/C=C2\C(=N)N3N=C(S(=O)(=O)CC(C)C)SC3=NC2=O)ccc1OC(=O)c1ccco1	/	.	/	-5.4
COc1ccc(S(=O)(=O)NCC2CCCN(C(=O)CC3CCCC3)C2)cc1 (stereo not drawn)	.	.	.	.
O=C(NCc1ccc2c(c1)OCO2)c1cccc([N+](=O)[O-])c1	/	.	.	.
C[C@H]1CN=C2N(CCNC(=O)CCC3CCCCC3)[C@H](Cc3ccc(O)cc3)CN21	.	.	.	.
Cc1cccc(NC(=S)c2nc3ccccc3s2)c1	3.3	.	/	.
O=C(O)CCNc1cc(N2CCN(C(=O)c3ccco3)CC2)c2noc3c2c1C(=O)c1ccccc1-3	/	.	/	.
O=[N+]([O-])c1ccc(N=Nc2c(Cl)cc(O)cc2Cl)cc1	7.5	.	.	.
CCOC(=O)C1CCN(c2ncnc3c2nnn3Cc2ccccc2Cl)CC1	.	.	55	.
O=C(N/N=C/c1ccc(Br)s1)c1ccncc1	.	.	.	.
COc1ccc(-c2nn(-c3ccccc3)cc2/C=C/C(=O)N2CCN(c3ccccn3)CC2)cc1	.	.	.	.
COc1cc(/C=C2\S/C(=N/S(=O)(=O)c3ccc(C)cc3)NC2=O)c([N+](=O)[O-])cc1OC	-6.5	.	.	-7.4
Cc1cc(C)n2nc(C(=O)Nc3nnc(C4CC4)s3)nc2n1	.	.	.	.
COc1cc2c(cc1OC)C(SC)=NC1(CCCC1)C2	.	.	.	.
CC1Cc2ccccc2N1C(=S)NC(=O)C1(C)CC1(Cl)Cl (stereo not drawn)	93	.	.	.
COc1ccc(N2C(=O)CC2(C#N)c2ccc(OCc3ccccc3)cc2)cc1 (stereo not drawn)	.	.	.	.
Cc1nc2sc3c(c2c(=O)o1)CC(C)(C)OC3	.	.	.	.
O=C(Nc1cnccn1)Nc1ccc(Cl)cc1Cl	.	.	.	.
CC(/C=N/NC(=O)Cn1cnc2c1c(=O)n(C)c(=O)n2C)=C\c1ccccc1	.	.	.	.
CCS(=O)(=O)N1CCN(S(=O)(=O)c2ccc3c(c2)OCCO3)CC1	/	.	/	.
SMILES	Cl transport mod	CHT PAM	Rad51 HR inh	CHT block
CC(C)(C)NC(=O)C(=O)NNC(=O)c1ccc(C(C)(C)C)cc1	54	.	/	.
COc1cc([N+](=O)[O-])cc(/C=N/NC(=O)C(C)Nc2cccc3ccccc23)c1O (stereo not drawn)	.	.	.	.
Cc1c(Cl)cccc1Nc1ncccc1C(=O)O	/	.	/	.
O=C(CN1C(=O)CSc2cc(S(=O)(=O)N3CCCCCC3)ccc21)NCCc1ccccc1	-7.8	.	/	.
CCOc1cc(/C=N/NC(N)=O)cc(Br)c1OCC(=O)Nc1cccc2ccccc12	.	.	122	.
CCOC(=O)N1CCN(c2c(-c3ccc(C)cc3)c(=O)c2=O)CC1	.	.	80	.
O=C(c1cc(COc2c(F)cccc2F)on1)N(Cc1ccccc1)CC1CC1	/	.	/	.
CSc1cccc(CN(C)C(=O)C2CCC(=O)N(CCCN3CCCC3=O)C2)c1 (stereo not drawn)	/	.	/	.
CCCCN(CCCC)C(=O)CN(C)S(=O)(=O)c1ccc2c(c1)n(C)c(=O)c(=O)n2C	.	.	.	.
C=C(C)COc1ccc2c(CC)cc(=O)oc2c1C	.	.	.	.
COC(=O)C1=C(C(=O)OC)C(c2cc(Br)ccc2O)c2sc(=O)[nH]c2S1 (stereo not drawn)	-5.9	.	.	.
CCCCN(C(=O)c1cccc(S(=O)(=O)N2CC(C)OC(C)C2)c1)c1c(N)n(CCCC)c(=O)[nH]c1=O (stereo not drawn)	/	.	/	.
Cc1cccc(OCC(=O)NC(=S)N2CCCc3ccccc32)c1	23	.	.	.
O=C(Nc1nc2c(F)cc(F)cc2s1)C1CC1	/	.	/	.
Oc1[nH]c2ccccc2c1N=NC(=S)NCCc1ccccc1	20	.	/	.
COc1ccc(C(=O)NC(=S)NC(C)(C)C)cc1Br	4.1	.	.	.
O=c1c2cccnc2[nH]c(=S)n1CCCN1CCN(c2ccc(F)cc2)CC1	6	.	.	.
COc1ccc(C2CCCN2CC(O)COc2ccccc2C(C)C)cc1 (stereo not drawn)	/	10	/	.
CC(=O)c1sc(NC(=O)c2ccco2)nc1-c1ccccc1	.	.	.	.
O=C(NC(=S)N1CCc2ccccc21)c1ccccc1	51	.	.	.
CC(=O)Nc1ccc(NC(=O)c2ccc(Cl)nc2)cc1	.	.	42	.
CN(c1ccccc1)S(=O)(=O)c1ccc(NC(=S)NC(=O)c2ccccc2)cc1	3	.	.	.
CCc1nnc2c(N(C)S(=O)(=O)c3ccc(C)cc3)nc3ccccc3n12	/	.	/	.
COc1ccc(CC(=O)Nc2ccccc2Oc2ccccc2)cc1	.	.	.	-6.2
Cc1c(C(=O)c2no[n+]([O-])c2C(=O)c2cnn(C)c2C)cnn1C	.	.	.	-5.9
SMILES	Cl transport mod	CHT PAM	Rad51 HR inh	CHT block
C=CCNc1nc(N2CCOCC2)c(C#N)c2c1CN(C)CC2	.	.	.	.
O=C(Nc1nnc(-c2ccc3c(c2)CCCC3)o1)c1ccccc1	79	.	.	.
Cc1ccc(S(=O)(=O)N(C)CC(=O)Nc2ncccc2C)cc1	/	.	/	.
CC(=O)SCC(Cc1ccccc1)C(=O)NCC(=O)OCc1ccccc1 (stereo not drawn)	-4.2	.	.	.
COc1ccc(C(=O)Cn2nc(CNc3ccc(Br)cc3)[n+]3c2CCCCC3)cc1	.	.	.	.
O=C(NC(=S)Nc1ccccc1)c1ccc(-c2ccccc2)cc1	.	.	.	.
O=C(CSc1nccn1-c1ccccc1)NO	.	.	.	.
Cc1ccc(NC(=S)c2nc3ccccc3[nH]2)cc1	33	.	.	.
O=C(N/N=C/c1cccnc1)c1ccc([N+](=O)[O-])cc1	.	6.8	.	.
O=C(Nc1nnc(-c2ccncc2)o1)c1ccccc1	.	.	.	.
COc1ccccc1C(CCNCc1ccc(N(C)C)cc1)c1ccc(OC(C)C)cc1 (stereo not drawn)	/	8.7	/	.
O=c1[nH]c(=O)n(Cc2ccccc2)c2nc(-c3ccco3)cc(C(F)(F)F)c12	.	.	.	.
NCCCn1c(C(=O)c2cc(Cl)c(N)c(Cl)c2)c2ccc([N+](=O)[O-])cc2[n+]1[O-]	/	.	/	-5.5
CC(C)c1ccc(S(=O)(=O)c2n[nH]n3c2nc(=O)c2ccccc23)cc1	/	.	.	.
Cc1cc(C(F)(F)F)c2c(=O)[nH]c(=O)n(Cc3ccccc3)c2n1	-4.3	.	.	.
COC(=O)/C(=C\Nc1cccc(Cl)c1C)c1ncc(C(F)(F)F)cc1Cl	.	.	79	.
Cc1cccc(C(=O)Nc2sc(C)c(-c3ccccc3)c2C#N)c1	.	.	.	.
CCOC(=O)N1CCN(c2ncnc3scc(-c4ccc(Cl)cc4)c23)CC1	/	.	/	.
